Bioassay records from PubChem.
STAT1 act = activators of IFN-gamma induced STAT1 signaling | activation (% of control), % at 5.5 µM | AID 932 | actives 2.6% (n = 200,000) | NIH 3T3 STAT1-luciferase reporter, luminescence; 100% = IFN-gamma alone, no compound;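 active = activation above the screen-wide mean activation plus 3 SD, cut at about 130% in these data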;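 also: raw ratio to IFN-gamma control signal so 100% means no change and 0% no light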
APP 5'UTR act = APP 5'UTR luciferase reporter activation. SH-SY5Y APP 5'UTR luciferase reporter, luminescence; zero percent = DMSO vehicle wells. actives 1% (n = 190,000). activation, % at 2 µM. AID 1276;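 active = activation above a set limit, based on mean plus 3 SD of controls, cut at about 140% in these data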
NF-kB neuron act = raises NF-kB expression in human neuronal cells; fold change at 12.5 µM; actives 1.6% (n = 190,000); AID 1239; NF-kB reporter expression; stronger effect = higher value; in the data active = fold change above about 3.3
MDM2 E3 inh = blocks human Mdm2 ubiquitin ligase activity; actives 0.11% (n = 210,000); Q00987; signal enhancement, % at 5 µM; cell-based MDM2 ubiquitination luciferase reporter, 2 h; 0 = plate control, 100 = twice control, blank-subtracted;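 active = signal enhancement of 30% or more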;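 also: luminescence tracks abundance of the self-degrading MDM2-luciferase fusion protein; higher signal means inhibition of MDM2 E3 ligase activity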
Target sequence (Q00987 whole entry, looked up, the tested form may be a part): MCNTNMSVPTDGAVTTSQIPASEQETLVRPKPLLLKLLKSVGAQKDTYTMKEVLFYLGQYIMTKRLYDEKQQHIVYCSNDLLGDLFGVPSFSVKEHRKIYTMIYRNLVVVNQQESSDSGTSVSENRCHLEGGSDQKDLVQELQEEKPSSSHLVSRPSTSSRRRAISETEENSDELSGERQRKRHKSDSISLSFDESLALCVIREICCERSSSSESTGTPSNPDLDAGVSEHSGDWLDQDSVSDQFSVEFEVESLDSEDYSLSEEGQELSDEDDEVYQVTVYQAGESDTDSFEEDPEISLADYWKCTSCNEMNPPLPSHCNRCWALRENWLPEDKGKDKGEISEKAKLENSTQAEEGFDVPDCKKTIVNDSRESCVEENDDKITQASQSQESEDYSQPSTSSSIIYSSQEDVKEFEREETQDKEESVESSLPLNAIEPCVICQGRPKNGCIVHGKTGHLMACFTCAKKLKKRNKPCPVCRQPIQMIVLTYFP
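Assay system: stable mammalian line carrying autodegrading MDM2–luciferase fusion reporter; Input: 2000 cells in each well; Compound dosing: single-point 5 µM; Schedule: 2 h compound exposure at 37 °C; Signal: SteadyLite luciferase luminescence after 15 min room-temperature reagent incubation; Evaluation: % luminescence enhancement versus blank-corrected plate control mean; Benchmarks: plate controls and plate blanks.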
Wee1 stabilizer = human Wee1 degradation inhibition, primary screen. P30291. HeLa Luc-Wee1K328M stability, luciferase luminescence; 100% = proteasome inhibitor MG132 effect. reporter increase, % at 5 µM. actives 1.2% (n = 220,000). AID 1321;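 active = activation above the mean of all tested compounds plus 3 SD, set per screening run, cut at about 8.8% in these data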;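 also: cells exposed to compound for 20 h before luminescence read; 0% = DMSO alone and 100% = MG132 at 30 µM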
p97 ATPase inh = blocks human p97 ATPase activity. P55072. recombinant p97 ATPase, Kinase-Glo ATP luminescence, 3 h. inhibition, % at 8 µM. actives 0.42% (n = 220,000). AID 1481; in the data active = inhibition above about 15%;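 also: 0% = DMSO vehicle and 100% = wells lacking enzyme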
The depositor's hits bear a star; x = no result given. The list is not random: actives were taken first. Their share in the collection is about 4.6%.

SMILES | STAT1 act | APP 5'UTR act | NF-kB neuron act | MDM2 E3 inh | Wee1 stabilizer | p97 ATPase inh
CCC(=O)Nc1c(S(=O)(=O)c2ccccc2)c2nc3ccccc3nc2n1C(C)c1ccccc1 (stereo not drawn) | 95 | 1 | 0.78 | 3 | -2 | 1
CCOc1cc(CC(=O)N[C@@H](CC(C)C)c2ccccc2N2CCCCC2)ccc1C(=O)O | x | x | x | x | 3 | 4
O=C(NC(=O)c1ccccc1O)c1ccc2c(c1)CCO2 | x | x | x | -51 | 2 | -18
Cc1nn(C)cc1C(C(=O)NC1CCCCC1)N(C(=O)c1cnccn1)c1ccc(Oc2ccccc2)cc1 (stereo not drawn) | 103 | -5 | 1.3 | -1 | -2 | 1
COCCN(C(=O)CNC(=O)c1cccs1)C(C(=O)NC1CCCCC1)c1ccco1 (stereo not drawn) | 102 | 2 | 0.78 | -1 | -1 | -3
COc1cccc(NS(=O)(=O)c2ccc3c(c2)C2C=CCC2C(c2ccc(C(=O)O)cc2)N3)c1 (stereo not drawn) | 99 | -14 | 1 | 6 | -1 | 15*
O=C(NCCN1CCOCC1)c1cc(-c2cccs2)on1 | 116 | 20 | 5.8* | 0 | -1 | -1
Cn1c(SCc2nnc(-c3ccccc3Br)o2)nc2sc3c(c2c1=O)CCC3 | 99 | 5 | 4.5* | -9 | 3 | -1
CCOC(=O)c1nc(C)nc(Sc2n[nH]c(-c3ccc(C(C)(C)C)cc3)n2)c1C | x | x | x | -13 | 1 | 0
COc1ccc2nc(N3CCCC3)c(C#N)cc2c1 | 110 | 31 | 0.95 | -3 | 8.9* | 4
Nc1c(C(=O)c2ccc(Cl)cc2)sc2nc3c(cc12)CCC3 | 113 | 135* | 1.1 | 19 | 3 | -4
CCCCNC(=O)c1cc(-c2ccc(F)cc2)on1 | 136* | 93 | 11* | 0 | 1 | -4
CCn1nc(C)c(/C=N/NC(=O)c2ccc3c(c2)c(C)c(C)n3Cc2ccccc2)c1C | 101 | x | 1 | -36 | 3 | 4
CC(C)(C)N=C1NN=C(c2ccc(Cl)cc2)CS1 | x | x | x | -12 | 0 | 11
COc1ccccc1CNC(=O)C(C)c1ccc([N+](=O)[O-])cc1 (stereo not drawn) | 95 | 1 | 1.1 | -1 | 2 | -1
COCC(=O)n1nc(-c2ccccc2)nc1NCc1cccs1 | 121 | -11 | 0.99 | 5 | 14* | 1
CCOc1ccccc1C(=O)Nc1nn[nH]n1 | 98 | 12 | 1.1 | -1 | 4 | 2
Cc1ccc(OC(=O)c2cccc(S(=O)(=O)N3CCCC3)c2)c(-n2nc3ccccc3n2)c1 | 120 | 113 | 3.5* | 0 | 2 | 7
CCc1cccc(N=c2c([N+](=O)[O-])nn(-c3ccc(Cl)cc3)n2O)c1 | 100 | 10 | 4.9* | -27 | -1 | -5
Cc1ccc(NC(=O)CCn2nnc3ccccc32)cc1 | 130* | 20 | 2.2 | -6 | 4 | -1
O=C1/C(=C\Nc2ccc(OC(F)(F)F)cc2)CCN1c1ncccn1 | 131* | x | 3.2 | -6 | 3 | 2
O=C1C2C3C=CC(C4CC34)C2C(=O)N1/N=C/c1c[nH]c2ccccc12 (stereo not drawn) | 133* | 62 | 1.4 | -26 | 4 | 5
NC(=O)c1cc2ccc(O)cc2oc1=Nc1ccccc1 | 130* | 2 | 2.1 | -8 | -2 | -1
CC(C)C(O)(C#CCN1CCCC1)c1ccccc1 (stereo not drawn) | 111 | -6 | 1.1 | 10 | 0 | 4
Cc1onc(-c2c(Cl)cccc2Cl)c1-c1nc2cc(Cl)ccc2c(=O)o1 | x | x | x | -8 | -2 | 4
SMILES | STAT1 act | APP 5'UTR act | NF-kB neuron act | MDM2 E3 inh | Wee1 stabilizer | p97 ATPase inh
Cc1nn(C(=O)c2cc3sccc3[nH]2)c(C)c1C | 138* | 38 | 2.8 | 2 | 2 | -1
CC1=NN(C(N)=S)C(=O)C1N=Nc1ccc(C)cc1C (stereo not drawn) | 137* | 58 | 3.2 | -13 | 3 | -3
O=C(/C=C/c1ccco1)Nc1ccc2nc3n(c(=O)c2c1)CCCC3 | 118 | 52 | 1.7 | 6 | 2 | -1
CC1=NN(C(=O)COc2cc(C)ccc2C(C)C)C(O)(c2ccccc2)C1 (stereo not drawn) | x | x | x | 5 | 11* | -3
O=C(/C=C/c1ccc(N2CCCCC2)c([N+](=O)[O-])c1)c1ccc(O)cc1 | 143* | 121 | 3.8* | 2 | 3 | 2
COc1cccc(C=Nc2cccc3c(=O)[nH][nH]c(=O)c23)c1O | 107 | 12 | 1.5 | 3 | -1 | 0
O=C(O)/C=C/C(=O)NCCC(c1ccccc1)c1ccccc1 | x | x | x | -11 | 5 | 7
CS(=O)(=O)NCc1ccc(C(=O)O)cc1 | 100 | 22 | 1.3 | -9 | -3 | 4
